According to ChEMBL document CHEMBL1125569, “5-HT3 receptor antagonists. 1. New quinoline derivatives” (J Med Chem, 1992):
pKi: −log10 of the molar value.

Key:
[1] = biological target: T1, Serotonin 3 (5-HT3) receptor (Rattus norvegicus, UniProt P35563+Q9JJ16); experiment: Ability to displace [3H]quipazine binding to 5-hydroxytryptamine 3 receptor sites in NG 108-15.; assay type: protein-complex assay
T1 sequence (P35563 whole entry): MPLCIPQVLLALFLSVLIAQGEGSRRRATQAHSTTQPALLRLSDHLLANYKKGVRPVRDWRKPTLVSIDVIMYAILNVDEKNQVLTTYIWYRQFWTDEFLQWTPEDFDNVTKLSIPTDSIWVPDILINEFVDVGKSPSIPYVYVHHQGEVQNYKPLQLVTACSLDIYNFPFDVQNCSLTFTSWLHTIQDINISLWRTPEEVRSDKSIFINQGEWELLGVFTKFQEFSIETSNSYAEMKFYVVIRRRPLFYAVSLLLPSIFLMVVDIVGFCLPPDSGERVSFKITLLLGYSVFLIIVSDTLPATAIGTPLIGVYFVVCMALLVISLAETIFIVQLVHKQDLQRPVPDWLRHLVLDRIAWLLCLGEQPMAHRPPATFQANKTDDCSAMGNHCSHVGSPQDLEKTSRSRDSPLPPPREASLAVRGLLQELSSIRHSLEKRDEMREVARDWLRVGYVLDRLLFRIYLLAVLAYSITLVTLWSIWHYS
T1 sequence (Q9JJ16 whole entry): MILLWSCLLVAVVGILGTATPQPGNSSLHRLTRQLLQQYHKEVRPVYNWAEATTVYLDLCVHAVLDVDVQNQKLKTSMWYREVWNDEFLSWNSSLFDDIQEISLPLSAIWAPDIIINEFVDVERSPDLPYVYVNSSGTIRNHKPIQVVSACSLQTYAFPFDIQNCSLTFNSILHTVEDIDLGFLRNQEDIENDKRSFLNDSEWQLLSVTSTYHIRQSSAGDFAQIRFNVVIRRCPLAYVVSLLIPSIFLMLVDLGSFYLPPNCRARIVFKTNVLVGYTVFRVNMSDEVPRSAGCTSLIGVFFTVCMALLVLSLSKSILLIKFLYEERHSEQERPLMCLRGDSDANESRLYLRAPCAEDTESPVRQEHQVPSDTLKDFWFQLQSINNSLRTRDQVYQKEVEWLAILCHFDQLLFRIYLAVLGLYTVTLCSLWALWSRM
Method in brief: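 Membranes from 3 × 10^6 NG 108-15 cells in 20 mM Tris-HCl pH 7.5 with 154 mM NaCl. Incubated with 2 nM [3H]quipazine and varying test concentrations, 37 °C for 60 min. Stopped with ice-cold buffer, then GF/C filtration and scintillation counting. Nonspecific binding defined with 10 μM MDL 72222. […] Mean ± SEM, n = 3.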

[2] = biological target: Serotonin 3 (5-HT3) receptor (Rattus norvegicus) (UniProt P35563+Q9JJ16); experiment: Inhibition of 5-HT induced bradycardia [Benzold-Jarisch (BJ) reflex test] in rats at 5 min administered intravenously; assay type: functional
Method in brief: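 Male Wistar rats (230–330 g) under urethane (1.25 g/kg ip), tracheal cannula. Blood pressure taken from the left carotid, heart rate from the pressure trace. Compounds given iv via jugular vein. Bezold-Jarisch reflex evoked by bolus iv 5-HT 30 μg/kg, with challenges every 12 min. ED50 is the dose halving 5-HT bradycardia, by linear regression, 4 rats.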

Rattus norvegicus = organism: Rattus norvegicus; experiment: animal or person; assay type: functional; conditions: 5 min
[3] = biological target: T1, Serotonin 3 (5-HT3) receptor; experiment: Compound was evaluated for its ability to displace [3H]quipazine binding to 5-hydroxytryptamine 3 receptor sites in NG 108-15.; assay type: protein-complex assay

Structure (SMILES)	pKi [1]	ED50 [2] [mg/kg]	ED50 (Rattus norvegicus) [mg/kg]	pKi [3]
CN1C2CCC1CC(NC(=O)c1ccnc3ccccc13)C2 (stereo not drawn)	< 7.00			
CCCCn1c(=O)cc(C(=O)NC2CC3CCC(C2)N3C)c2ccccc21 (stereo not drawn)	7.22			
CCCCn1c(=O)cc(C(=O)OC2CC3CCC(C2)N3C)c2ccccc21 (stereo not drawn)	9.17	0.041		
CCn1c(=O)cc(C(=O)OC2CC3CCC(C2)N3C)c2ccccc21 (stereo not drawn)	8.96	0.022		
CN1C2CCC1CC(NC(=O)c1cc(=O)n(C)c3ccccc13)C2 (stereo not drawn)	< 7.00			
CCCn1c(=O)cc(C(=O)OC2CC3CCC(C2)N3C)c2ccccc21 (stereo not drawn)	9.35	0.33		
CC(C)Oc1cc(C(=O)NC2CC3CCC(C2)N3C)c2ccccc2n1 (stereo not drawn)	7.28			
CC(C)n1c(=O)cc(C(=O)OC2CC3CCC(C2)N3C)c2ccccc21 (stereo not drawn)	10.49	0.081		
CCCOc1cc(C(=O)NC2CC3CCC(C2)N3C)c2ccccc2n1 (stereo not drawn)	7.38			
CCCCOc1cc(C(=O)OC2CC3CCC(C2)N3C)c2ccccc2n1 (stereo not drawn)	9.41	0.2		
CCCCn1c(=O)c(CC)c(C(=O)NC2CC3CCC(C2)N3C)c2ccccc21 (stereo not drawn)	< 7.00			
CN1C2CCC1CC(OC(=O)c1cc(=O)n(-c3ccccc3)c3ccccc13)C2 (stereo not drawn)	9.29	0.044		
CN1C2CCC1CC(NC(=O)c1cc(=O)n(-c3ccccc3)c3ccccc13)C2 (stereo not drawn)	7.20			
CCCCn1c(=O)cc(C(=O)OC2CC3CCC(C2)N3C)c2cc(C)ccc21 (stereo not drawn)	7.36			
CN1C2CCC1CC(OC(=O)c1cc(=O)n(Cc3ccccc3)c3ccccc13)C2 (stereo not drawn)	8.89			
Cc1nccn1CC1CCc2c(c3ccccc3n2C)C1=O (stereo not drawn) [ONDANSETRON]			0.021	
CN1C2CCC1CC(OC(=O)c1ccnc3ccccc13)C2 (stereo not drawn)				8.15
COc1cc(C(=O)OC2CC3CCC(C2)N3C)c2ccccc2n1 (stereo not drawn)	9.24	5.64		

Structure (SMILES)	pKi [1]	ED50 [2] [mg/kg]	ED50 (Rattus norvegicus) [mg/kg]	pKi [3]
CCCCCOc1cc(C(=O)OC2CC3CCC(C2)N3C)c2ccccc2n1 (stereo not drawn)	9.07	1.13		
CCCCCCOc1cc(C(=O)OC2CC3CCC(C2)N3C)c2ccccc2n1 (stereo not drawn)	8.49	7.68		
CN1C2CCC1CC(NC(=O)c1cc(O)nc3ccccc13)C2 (stereo not drawn)	< 7.00			
CCCCn1c(=O)c(CC)c(C(=O)OC2CC3CCC(C2)N3C)c2ccccc21 (stereo not drawn)	6.80			
CCCCN1C(=O)CC(C(=O)OC2CC3CCC(C2)N3C)c2ccccc21 (stereo not drawn)	8.06			
CCCCCn1c(=O)cc(C(=O)OC2CC3CCC(C2)N3C)c2ccccc21 (stereo not drawn)	9.02	0.059		
CCOc1cc(C(=O)OC2CC3CCC(C2)N3C)c2ccccc2n1 (stereo not drawn)	9.06	0.07		
CCCCCCn1c(=O)cc(C(=O)OC2CC3CCC(C2)N3C)c2ccccc21 (stereo not drawn)	8.96			
CN1C2CCC1CC(OC(=O)c1cc(=O)n(C)c3ccccc13)C2 (stereo not drawn)	8.59	0.18		
CCCOc1cc(C(=O)OC2CC3CCC(C2)N3C)c2ccccc2n1 (stereo not drawn)	9.49	6.78		
CN1C2CCC1CC(OC(=O)c1cc(O)nc3ccccc13)C2 (stereo not drawn)			0.017	8.36
CC(C)CCn1c(=O)cc(C(=O)OC2CC3CCC(C2)N3C)c2ccccc21 (stereo not drawn)	8.82	0.059		
CCCn1c(=O)cc(C(=O)NC2CC3CCC(C2)N3C)c2ccccc21 (stereo not drawn)	7.17			
CC(C)Cn1c(=O)cc(C(=O)OC2CC3CCC(C2)N3C)c2ccccc21 (stereo not drawn)	9.33	0.069		
CC(C)COc1cc(C(=O)OC2CC3CCC(C2)N3C)c2ccccc2n1 (stereo not drawn)	9.36	0.24		
CCCCOc1cc(C(=O)NC2CC3CCC(C2)N3C)c2ccccc2n1 (stereo not drawn)	7.72			
CC(C)Oc1cc(C(=O)OC2CC3CCC(C2)N3C)c2ccccc2n1 (stereo not drawn)	9.51	1.62		
